Most compounds without a hit are left out; they make up all but 3.3% or so of the library.
HTR2A ag: activates the mouse 5-HT2A serotonin receptor; 360,000 compounds, 0.66% hits; P35363; AID 624169; activation, % at 7.6 µM; CHO-K1 mHTR2A beta-arrestin complementation, luminescence; percent of 30 µM serotonin response;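 active = activation above a run cutoff, the mean activation of all tested compounds plus 3 SD, cut at about 14% in these data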;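 also: 0% = plate median of compound wells and 100% = 30 µM serotonin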
HGIII-sPLA2 inh: Blocks human group III sPLA2 activity; QFRET BODIPY PC-A2 liposome hydrolysis, fluorescence; 370,000 compounds, 0.56% hits; inhibition, % at 12.2 µM; Q9NZ20;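 active = inhibition above mean plus 3 SD of compounds lying within the high and low control bounds, cut at about 19% in these data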;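 also: 0% = median of test compound wells and 100% = no enzyme DMSO wells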
Target sequence (Q9NZ20 whole entry, looked up): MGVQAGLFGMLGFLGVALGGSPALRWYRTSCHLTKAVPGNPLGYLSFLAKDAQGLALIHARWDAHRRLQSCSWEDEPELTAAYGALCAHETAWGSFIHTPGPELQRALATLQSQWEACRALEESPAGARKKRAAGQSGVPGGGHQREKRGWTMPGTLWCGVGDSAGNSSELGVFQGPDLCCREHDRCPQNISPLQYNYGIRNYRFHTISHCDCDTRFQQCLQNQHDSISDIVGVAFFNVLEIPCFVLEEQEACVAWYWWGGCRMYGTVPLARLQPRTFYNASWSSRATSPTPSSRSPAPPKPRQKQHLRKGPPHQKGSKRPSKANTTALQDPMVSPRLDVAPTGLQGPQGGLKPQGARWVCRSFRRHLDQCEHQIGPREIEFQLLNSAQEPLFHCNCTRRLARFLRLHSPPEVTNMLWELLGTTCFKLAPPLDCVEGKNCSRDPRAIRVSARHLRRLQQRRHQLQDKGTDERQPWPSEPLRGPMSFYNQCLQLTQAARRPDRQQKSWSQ
Arr AP2 block: human beta-arrestin and AP2 interaction inhibition. AID 504490. inhibition, % at 10 µM. 340,000 compounds, 0.31% hits. FITC-arrestin peptide / GST-AP2 beads, flow cytometry; AP2 beta2 appendage carries R879A mutation;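 active = inhibition above a set limit, near 3 SD of compounds lacking own fluorescence, cut at about 54% in these data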;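 also: plate controls were DMSO wells for no effect and 5 µM unlabelled arrestin peptide for full effect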
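Material – GST-tagged AP2 beta2-adaptin appendage (R879A) on 4 µm glutathione beads · Probe or stimulus – fluorescein-tagged arrestin peptide at 50 nM final · Timing – 12 min plus 1 h, RT · Detection – bead flow cytometry, FITC channel · Read-out basis – inhibition as reduced fluorescein signal on beads, percent · Medium – PBS plus Tween 20 (0.05%) and BSA (0.1%)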
PfM18AAP inh-1: PfM18AAP enzyme inhibition; recombinant PfM18AAP, H-Glu-NHMec fluorogenic cleavage; inhibition, % at 7.35 µM; 290,000 compounds, 1.2% hits; AID 1822;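 active = inhibition above the campaign mean inhibition over all tested compounds plus 3 SD, cut at about 28% in these data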;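 also: 0% = plate median of test compound wells and 100% = 2 mM ZnCl2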
Hep lipid drop: hepatic lipid droplet formation modulation; AML12 mouse hepatocytes, oleate lipid droplets, BODIPY imaging; 240,000 compounds, 0.4% hits; inhibition, % at 6.5 µM; AID 1656;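 active = lipid droplet intensity inhibited by at least 50%, with more than 500 cells counted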
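Material – mouse AML12 hepatocyte cell line, fixed after treatment · Compound dosing – one dose, 6.5 µM compound · Times – compound with oleate, overnight · Measured by – Image-based BODIPY and DAPI two-channel analysis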
CendR NRP1 mod: NRP-1/CendR interaction modulation; FAM-RPARPAR peptide binding to NRP-1, fluorescence polarization; inhibition, % at 25 µM; 360,000 compounds, 0.85% hits;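 active = inhibition or corrected inhibition above about 18%, plus a signal ratio from 0.5 to 1.5, limit read from the data, passing the limit was not always enough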
PfM18AAP inh-2: confirmation of Plasmodium falciparum M18 aspartyl aminopeptidase inhibitors; recombinant PfM18AAP, H-Glu-NHMec fluorogenic cleavage; inhibition, % at 7.35 µM; 2,400 compounds, 28% hits; shares compounds with PfM18AAP inh-1;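 active = mean inhibition over replicate wells above the hit cutoff set for the earlier primary screen, cut at about 29% in these data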;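 also: 0% = median of test compound wells and 100% = 2 mM ZnCl2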
CTSL1 confirm: counter-screen for PFM18AAP inhibitors: confirmation of human cathepsin L inhibitors. inhibition, % at 5.96 µM. shares compounds with PfM18AAP inh-1. AID 2178. 2,400 tested, under 10 active. purified cathepsin L1, Z-Leu-Arg-MCA fluorescence;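 active = average inhibition across replicates above the hit cutoff set in the earlier primary screen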;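 also: 0% = median of test compound wells and 100% = Z-Phe-Ala-diazomethylketone 1 µM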
* hit, by the source's call; / = no result shown.

SMILES | HTR2A ag | HGIII-sPLA2 inh | Arr AP2 block | PfM18AAP inh-1 | Hep lipid drop | CendR NRP1 mod | PfM18AAP inh-2 | CTSL1 confirm
CCN=C1NC(c2ccc(C(F)(F)F)cc2)C(C(=O)OC)=C(C)N1Cc1ccccc1C(F)(F)F (stereo not given) | / | 13 | / | / | / | / | / | /
Cc1cc(-c2ccccc2)nc(Nc2nc3c(C)cccc3c(=O)[nH]2)n1 | -4 | 12 | 0 | / | / | 1 | / | /
CC(/C=N/n1c(-c2ccco2)n[nH]c1=S)=C\c1ccco1 | 0 | 5 | 1 | 32* | 8 | -15 | -27 | 2
COc1ccc(C(=O)OCC(=O)c2ccc3c(c2)NC(=O)CO3)cc1OC | 5 | 5 | -15 | / | / | 6 | / | /
Cc1ccc(C(=O)Nc2ccccc2C(=O)N2CCCCCC2)cc1 | 0 | -2 | 10 | 1 | -9 | 9 | / | /
NC(=O)[C@@H]1CCCN1C(=O)[C@@H](Cc1ccccc1)NC(=O)[C@H]1O[C@@H](n2ccc(=O)[nH]c2=O)[C@H](O)[C@@H]1O | / | 1 | / | / | / | / | / | /
Cc1ccccc1-n1c(C)cc(/C=N/Nc2ccc([N+](=O)[O-])cn2)c1C | -4 | 2 | -11 | 45* | 2 | -28 | -31 | 5
CCOC(=O)c1oc2c(O)c(O)ccc2c(=O)c1-c1nncn1-c1ccccc1 | -4 | 2 | -2 | 46* | 9 | -17 | 26 | 5
Fc1ccc(/C=N/n2cnn(Cc3ccccc3Cl)c2=S)cc1 | 1 | 3 | -3 | 41* | 13 | 7 | -32 | 2
Cc1cc(C(=O)N2CCC(Cc3ccccc3)CC2)c(C)o1 | -11 | -6 | -15 | -5 | -1 | -7 | / | /
Oc1ccc(O)c(/C(=N/Nc2ccccc2)c2ccccc2)c1 | / | / | / | 45* | 34 | / | -80 | -1
CCOC(=O)N1CCN(S(=O)(=O)c2ccc(OCC)cc2)CC1 | 1 | 11 | 10 | 5 | 21 | 4 | / | /
CCNC(=S)NNc1nc(N2CCOCC2)nc(N2CCOCC2)n1 | -1 | 6 | 1 | 47* | -4 | 15 | 30* | -1
COc1cc(N=Cc2c(CO)cnc(C)c2O)cc(OC)c1OC | 8 | 0 | -6 | 35* | 1 | -5 | -13 | -1
COC(=O)[C@]12C[C@H](CC(=O)NCc3cccs3)C(=O)N(CCC3=CCCCC3)C1=C[C@H](C1CCCC1)O[C@@H]2C | / | -15 | / | / | / | / | / | /
Cc1ccc(C)c(NC(=S)NNc2ccc(F)cc2F)c1 | -7 | 14 | 29 | 46* | 7 | 12 | 19 | -5
O=C(O)Cc1c[nH]c2cccc(O)c12 | 2 | 3 | 11 | 44* | 14 | -6 | 0 | -6
CCOC(=O)c1cc(-c2cccc(C(F)(F)F)c2)nc2nc(SC)[nH]c(=O)c12 | -1 | -14 | 2 | 3 | 12 | -2 | / | /
O=C(/C=C/c1ccc(O)c(O)c1)OC1C(O)CC(OC(=O)/C=C/c2ccc(O)c(O)c2)(C(=O)O)CC1O (stereo not given) | 2 | 14 | 8 | 76* | 1 | -90 | 64* | 6
COC(=O)C1=CC(=O)C=C(OC)[C@@]12Oc1cc(C)cc(OC)c1C2=O | / | 7 | / | / | / | / | / | /
CC(=O)c1cc(-c2cc3ccccc3o2)c(=O)n2c1CCC2 | / | 0 | / | / | / | / | / | /
COC(=O)C1CN(Cc2ccc(OC)cc2)CCS(=O)(=O)N1Cc1cn(CCOC(C)=O)nn1 (stereo not given) | / | 8 | / | / | / | / | / | /
CCOC(=O)Nc1ccc(Oc2ccccc2)cc1 | 2 | -5 | 13 | 8 | -2 | -5 | / | /
NNC(=O)CNC(=O)CNS(=O)(=O)c1ccccc1 | -3 | -5 | -3 | 3 | 3 | 7 | / | /
O=C(NCCc1c[nH]c2ccccc12)OCc1cn(Cc2cccc(C(F)(F)F)c2)nn1 | / | -88 | / | / | / | / | / | /
SMILES | HTR2A ag | HGIII-sPLA2 inh | Arr AP2 block | PfM18AAP inh-1 | Hep lipid drop | CendR NRP1 mod | PfM18AAP inh-2 | CTSL1 confirm
CCOc1ccc(CCNC(=O)c2ccccn2)cc1OCC | / | 1 | / | / | / | / | / | /
C[C@@H]1CN([C@@H](C)CN(C)C)C(=O)c2cc(NC(=O)Nc3ccccc3)ccc2O[C@@H](C)CCCCO[C@H]1CN(C)S(=O)(=O)c1ccc(F)cc1 | / | -33 | / | / | / | / | / | /
CC(C)(C)c1nnc(N/N=C/c2ccccc2)n(N)c1=O | 7 | 9 | 22 | 47* | 11 | -3 | -50 | 3
O=C(CSc1ncn[nH]1)Nc1ncc(C(F)(F)F)cc1Cl | 0 | -18 | 0 | 84* | 5 | -8 | 74* | -5
COc1ccc(NC(=O)c2ccc3c(c2)NC(=O)CS3)cc1S(=O)(=O)Nc1ccc(Br)cc1 | 2 | -15 | 4 | 32* | -1 | -3 | 13 | 5
CC[n+]1c(/C=C/C=C/N(C(C)=O)c2ccccc2)sc2cc(OC)ccc21 | / | -2 | / | 43* | -107 | / | -36 | 1
CCOC(=O)c1ccc(-c2c(-c3ccccc3OC)sc3ccc(OC)cc23)cc1F | 4 | -6 | 16 | / | / | 0 | / | /
CNC(=O)C1C(=S)NC(N)=C(C#N)C1c1ccccc1 (stereo not given) | 2 | -1 | 3 | 47* | 6 | -2 | 23 | 0
O=C(CSc1ncn[nH]1)N1CCCCC1 | 1 | -5 | -1 | 45* | -15 | 3 | -11 | 5
O=C(NCCCN1CCOCC1)c1sc2cc([N+](=O)[O-])ccc2c1Cl | -5 | / | 14 | 59* | 4 | 0 | 33* | -3
C[C@H]1COc2cc(Br)ccc2S(=O)(=O)N1Cc1cn(Cc2ccco2)nn1 | / | 0 | / | / | / | / | / | /
CCN1CCN(C(=S)c2ccc(Cl)cc2)CC1 | -1 | -2 | 24 | 44* | 5 | -12 | 36* | 0
Cc1ccc(O)c(NC(=O)/C=C/C(=O)O)c1 | 2 | 3 | -24 | 33* | -7 | 2 | -22 | 4
COc1ccc(Cn2cc(CN3CC(N4CCN(C5CCN(C)CC5)CC4)CS3(=O)=O)nn2)cc1 (stereo not given) | 8 | 8 | / | / | / | 3 | / | /
O=C(CN1CCc2cc3c(cc2C1)OCCCO3)Nc1cccc([N+](=O)[O-])c1 | -3 | 0 | -2 | 35* | -2 | -8 | 1 | 0
CCCCCCCCN1C(=O)[C@@H](CC(=O)N2CCCC2)C[C@@]2(C(=O)OC)C1=C[C@H](C(C)C)O[C@@H]2C1CC1 | / | -3 | / | / | / | / | / | /
OC(c1cccnc1)c1nc(/C=C/c2ccc(C(F)(F)F)cc2)cs1 (stereo not given) | 1 | -8 | / | / | / | -15 | / | /
Cc1cc(-c2cc(NC(=O)Cc3c[nH]c4ccccc34)ccc2N(C)c2cccnc2)ccc1F | / | 3 | / | / | / | / | / | /
Cc1n[nH]c(=S)n(NC(=O)/C=C/C(=O)Nn2c(=S)[nH]nc(C)c2=O)c1=O | 0 | 11 | -16 | 35* | 10 | -4 | -11 | 8
CCOc1ccc(C(c2c(C)n(C)n(-c3ccccc3)c2=O)c2c(C)n(C)n(-c3ccccc3)c2=O)c(O)c1 | 6 | -3 | 41 | / | / | 2 | / | /

Compound activity: PubChem, several laboratories
